Results from PMC4720140 (Journal of medicinal chemistry, 2015).
“Also recorded” adds a separate entry of the source.

Tests used:
[1] = system: membrane translocation of Akt and PHLPP1 in LNCaP cells; experiment: Western blot of membrane versus cytoplasmic fractions of LNCaP cells; type: cell-based; details: 24 h
[2] = system: ILK distribution in LNCaP cells; experiment: Immunocytochemistry of cellular distribution of ILK in LNCaP cells; type: cell-based; details: serum-free medium, 24 h
Summary of the method: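 LNCaP cells seeded on poly-L-lysine-coated surfaces at 12000 cells/cm² for 24 h, then exposed to test compound in serum-free RPMI 1640 for 24 h. Fixed in 4% formaldehyde for 20 min, permeabilised with 0.1% Triton X-100 for 15 min at room temperature, blocked in 1% FBS for 1 h. Endogenous ILK stained with antibody (1:300) overnight, then Alexa Fluor-conjugated secondary (1:500) for 2 h. Nuclei stained with DAPI; imaged by confocal microscopy.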

[3] = system: Akt and PHLPP1 membrane localization in LNCaP cells; experiment: Immunocytochemistry of cellular distribution of Akt and PHLPP1 in LNCaP cells; type: cell-based; details: serum-free medium, 24 h
[4] = system: phosphorylation of Ser473-Akt, MDM2 and IKK in PC-3 xenograft tumors; experiment: Western blot of Akt signaling markers in PC-3 tumor lysates; type: in vivo, athymic nude mice; details: after 21 days
[5] = system: phosphorylation of Akt (Ser473), MDM2 and IKK in PC-3 cells; experiment: Western blot of Akt signaling in PC-3 cells; type: cell-based; details: different concentrations, 24 h
[6] = system: phosphorylation of Akt (Ser473), MDM2 and IKK in LNCaP cells; experiment: Western blot of Akt signaling in LNCaP cells; type: cell-based; details: different concentrations, 24 h
Summary of the method: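 Lines kept in RPMI 1640 with 10% FBS at 37 °C, 5% CO₂. LNCaP were seeded on poly-L-lysine-coated flasks (12000 cells/cm²) for 24 h, then dosed in serum-free RPMI. Cells got test compound for 24 h, then were scraped and lysed in 1% SDS/Tris pH 8 buffer with protease inhibitors. Lysates were spun at 14000g and BCA-normalized, then run on SDS-PAGE/nitrocellulose, probed with primary antibody (1:1000, overnight, 4 °C) and HRP secondary, and detected by ECL.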

[7] = system: subcutaneous PC-3 xenograft tumors; experiment: PC-3 xenograft tumor growth in nude mice; type: in vivo, athymic nude mice; details: versus vehicle
[8] = target: T1, PH domain of PDK1 (Homo sapiens, UniProt O15530); experiment: SPR binding to the PDK1 PH domain
T1 sequence (O15530 459-550 limits assumed): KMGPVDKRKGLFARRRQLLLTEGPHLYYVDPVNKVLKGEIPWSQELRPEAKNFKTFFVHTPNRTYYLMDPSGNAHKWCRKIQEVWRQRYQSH
Summary of the method: (§1)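 Surface plasmon resonance: GST-tagged PH-domain fusion protein amine-coupled to a CM5 chip at 17000 response units. Test compound injected at 1–20 µM at a flow rate of 30 µL/min. DMSO at 1% (v/v) or less in samples and running buffer.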

[9] = target: T2, PH domain of PHLPP1 (Homo sapiens, UniProt O60346); experiment: SPR binding to the PHLPP1 PH domain
T2 sequence (O60346 536-636 limits assumed): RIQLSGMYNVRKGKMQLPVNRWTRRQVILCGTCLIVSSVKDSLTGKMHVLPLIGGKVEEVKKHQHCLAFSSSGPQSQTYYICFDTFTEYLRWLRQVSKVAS
Summary of the method: as §1

[10] = target: T3, PH domain of ILK (Homo sapiens, UniProt Q13418); experiment: SPR binding to the ILK PH domain
T3 sequence (Q13418 180-212 limits assumed): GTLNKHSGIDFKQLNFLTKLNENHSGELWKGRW
Summary of the method: as §1

[11] = system: PC-3 cells; experiment: MTT cell viability assay in PC-3 cells; type: cell-based; details: 24 h exposure in serum-free medium
Summary of the method: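 PC-3 cells plated uncoated at 5000 cells/well in 10% FBS. After 24 h, exposed to test compound in serum-free medium for 24 h. MTT added (0.5 mg/mL final) for 2 h, then medium replaced with DMSO and absorbance read at 595 nm. Viability expressed as % of vehicle-treated control; n = 6, means ± SD.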

[12] = oral gavage 100 mg/kg once daily
[13] = ip injection 50 mg/kg once daily for 21 days

Structure (SMILES)	Localization of Akt and PHLPP1 to the plasma membrane ([3]; 5 µM)	Phosphorylation levels of Akt, MDM2 and IKK in tumor lysates [4, 12]	Phosphorylation level of Akt (Ser473) and/or MDM2 and IKK [5]	Phosphorylation level of Akt (Ser473) and/or MDM2 and IKK [6]	Suppression of PC-3 xenograft tumor growth [7, 13]	Localization of Akt and PHLPP1 to the plasma membrane ([3]; 10 µM)	other results
Cc1c(S(N)(=O)=O)cc2c(c1C)OC(C)(CCCC(C)C)CC2 (centres unmarked) [Compound 20]	facilitated the localization of Akt and PHLPP1 to the plasma membrane	parallel decreases in the phosphorylation levels of Akt, MDM2, and IKK	dose-dependently reduced the phosphorylation level of Akt and/or MDM2 and IKK	dose-dependently reduced the phosphorylation level of Akt and/or MDM2 and IKK	equipotent in suppressing PC-3 tumor growth irrespective of the route of administration	–	Membrane translocation of Akt and PHLPP1 (membrane versus cytoplasmic fractions) [1]: higher potency than 3 in facilitating the membrane translocation; Cellular distribution of ILK ([2]; 5 µM): Lack of effect; also recorded: no apparent changes in the distribution of ILK; Phosphorylation levels of Akt, MDM2 and IKK in tumor lysates ([4]; ip injection 50 mg/kg once daily): parallel decreases in the phosphorylation levels of Akt, MDM2, and IKK; Suppression of PC-3 xenograft tumor growth ([7]; oral gavage 100 mg/kg once daily for 21 days): equipotent in suppressing PC-3 tumor growth irrespective of the route of administration
CC(C)CCCC1(C)CCc2cc(S(N)(=O)=O)cc(Br)c2O1 (centres unmarked) [Compound 22]	facilitated the localization of Akt and PHLPP1 to the plasma membrane	–	dose-dependently reduced the phosphorylation level of Akt and/or MDM2 and IKK	dose-dependently reduced the phosphorylation level of Akt and/or MDM2 and IKK	–	–	–
Cc1c(O)cc2c(c1C)O[C@@](C)(CCCC(C)C)CC2 [Compound 3, (S)-2,7,8-trimethyl-2-(4-methylpentyl)chroman-6-ol]	–	unable to affect any of these signaling markers	dose-dependently reduced the phosphorylation level of Akt and/or MDM2 and IKK	dose-dependently reduced the phosphorylation level of Akt and/or MDM2 and IKK	significantly suppressed PC-3 xenograft tumor growth	facilitated the localization of Akt and PHLPP1 to the plasma membrane	Cellular distribution of ILK ([2]; 10 µM): Lack of effect; Kd [8]: 10.2 ± 1.2 µM; Kd [9]: 690 ± 360 nM; Kd [10]: 8.7 ± 3.6 µM; Suppression of PC-3 xenograft tumor growth ([7]; oral gavage 100 mg/kg once daily for 21 days, 100 mg/kg): not apparent; also recorded: no in vivo tumor-suppressive activity
CC(C)CCCC1(C)CCc2cc(S(N)(=O)=O)cc(F)c2O1 (centres unmarked) [Compound 21]	–	–	failed to elicit Ser473-Akt dephosphorylation	failed to elicit Ser473-Akt dephosphorylation	–	no change in the cellular distribution of Akt or PHLPP1	–
COc1cc2c(c(C)c1C)OC(C)(CCCC(C)C)CC2 (centres unmarked) [Compound 5]	–	–	–	–	–	–	Antiproliferative effect (IC50) in PC-3 cells [11]: remained inactive
